# In ChEMBL document CHEMBL4138183, “Diselaginellin B, an Unusual Dimeric Molecule from Selaginella pulvinata, Inhibited Metastasis and Induced Apoptosis of SMMC-7721 Human Hepatocellular Carcinoma Cells” (J Nat Prod, 2017):
# Activity calls are given as the source filed them. The calls are words filed in the database; no cut-off is given here.
# What was measured:
# SMMC-7721 [1] = assay: Cytotoxicity against human SMMC7721 cells assessed as reduction in cell viability after 48 hrs by MTT assay; assay type: functional, cell-based; settings: SMMC-7721, 48 h
# In short: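 MTT viability: 5 × 10^4 cells/well seeded, cultured overnight, treated with graded concentrations 48 h; MTT (5 mg/mL stock) added 4 h, formazan dissolved in DMSO, absorbance read at 490 nm.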
# SMMC-7721 [2] = assay: Induction of apoptosis in human SMMC7721 cells after 48 hrs by Annexin-V-FITC/propidium iodide staining based flow cytometric method; assay type: functional, cell-based
# SMMC-7721 [3] = assay: Cell cycle arrest in human SMMC7721 cells assessed as increase in G1 population at 2.5 to 5 uM after 48 hrs by propidium iodide staining based flow cytometric method; assay type: functional
# In short: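 Cells exposed 48 h to 2.5 or 5 μM, PBS-washed, fixed in 70% ethanol at 4 °C overnight, centrifuged, RNase treated 37 °C 30 min, then PI stained 30 min in dark; G1/S/G2 distribution by flow cytometry; means ± SD, n = 3.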
# SMMC-7721 [4] = assay: Induction of apoptosis in human SMMC7721 cells assessed as live cells at 2.5 uM after 48 hrs by Annexin-V-FITC/propidium iodide staining based flow cytometric method (reference value: 95.75%); assay type: functional
# SMMC-7721 [5] = assay: Induction of apoptosis in human SMMC7721 cells assessed as early apoptotic cells at 2.5 uM after 48 hrs by Annexin-V-FITC/propidium iodide staining based flow cytometric method (reference value: 2.27%); assay type: functional
# SMMC-7721 [6] = assay: Induction of apoptosis in human SMMC7721 cells assessed as late apoptotic cells at 2.5 uM after 48 hrs by Annexin-V-FITC/propidium iodide staining based flow cytometric method (reference value: 1.17%); assay type: functional
# SMMC-7721 [7] = assay: Induction of apoptosis in human SMMC7721 cells assessed as necrotic cells at 2.5 uM after 48 hrs by Annexin-V-FITC/propidium iodide staining based flow cytometric method (reference value: 0.82%); assay type: functional
# SMMC-7721 [8] = assay: Induction of apoptosis in human SMMC7721 cells assessed as live cells at 5 uM after 48 hrs by Annexin-V-FITC/propidium iodide staining based flow cytometric method (reference value: 95.75%); assay type: functional
# SMMC-7721 [9] = assay: Induction of apoptosis in human SMMC7721 cells assessed as early apoptotic cells at 5 uM after 48 hrs by Annexin-V-FITC/propidium iodide staining based flow cytometric method (reference value: 2.27%); assay type: functional
# SMMC-7721 [10] = assay: Induction of apoptosis in human SMMC7721 cells assessed as late apoptotic cells at 5 uM after 48 hrs by Annexin-V-FITC/propidium iodide staining based flow cytometric method (reference value: 1.17%); assay type: functional
# SMMC-7721 [11] = assay: Induction of apoptosis in human SMMC7721 cells assessed as necrotic cells at 5 uM after 48 hrs by Annexin-V-FITC/propidium iodide staining based flow cytometric method (reference value: 0.82%); assay type: functional
# SMMC-7721 [12] = assay: Induction of apoptosis in human SMMC7721 cells assessed as live cells at 10 uM after 48 hrs by Annexin-V-FITC/propidium iodide staining based flow cytometric method (reference value: 95.75%); assay type: functional
# SMMC-7721 [13] = assay: Induction of apoptosis in human SMMC7721 cells assessed as early apoptotic cells at 10 uM after 48 hrs by Annexin-V-FITC/propidium iodide staining based flow cytometric method (reference value: 2.27%); assay type: functional
# SMMC-7721 [14] = assay: Induction of apoptosis in human SMMC7721 cells assessed as late apoptotic cells at 10 uM after 48 hrs by Annexin-V-FITC/propidium iodide staining based flow cytometric method (reference value: 1.17%); assay type: functional
# SMMC-7721 [15] = assay: Induction of apoptosis in human SMMC7721 cells assessed as necrotic cells at 10 uM after 48 hrs by Annexin-V-FITC/propidium iodide staining based flow cytometric method (reference value: 0.82%); assay type: functional
# SMMC-7721 [16] = assay: Antimetastatic activity against human SMMC7721 cells assessed as reduction in cell invasion at 0.5 uM after 48 hrs using crystal violet staining by matrigel based fluorescence microscopic analysis relative to control; assay type: functional
# In short: (§1)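 Transwell invasion: filter (8 μm pore) coated with matrigel for 2 h at 37 °C; 2 × 10^4 cells seeded in serum-free RPMI on upper surface with test agent 48 h; 10% FBS medium in lower chamber. Non-invaded cells swabbed off; invaded cells crystal violet stained, counted in five random fields by fluorescence microscopy. Paclitaxel 100 nM positive control; means ± SD, n = 3.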
# SMMC-7721 [17] = assay: Antimetastatic activity against human SMMC7721 cells assessed as reduction in cell invasion at 1 uM after 48 hrs using crystal violet staining by matrigel based fluorescence microscopic analysis relative to control; assay type: functional; in short: as §1
# SMMC-7721 [18] = assay: Antimetastatic activity against human SMMC7721 cells assessed as reduction in cell invasion at 2 uM after 48 hrs using crystal violet staining by matrigel based fluorescence microscopic analysis relative to control; assay type: functional; in short: as §1
# SMMC-7721 [19] = assay: Antimetastatic activity against human SMMC7721 cells assessed as reduction in cell migration at 0.5 to 2 uM after 48 hrs by crystal violet staining based fluorescence microscopic analysis; assay type: functional
# In short: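 Migration through uncoated Transwell filter (8 μm pore): 2 × 10^4 cells in serum-free RPMI on upper side, treated 0.5, 1 or 2 μM for 48 h; lower chamber 10% FBS medium. Upper-surface cells removed by swab; underside cells crystal violet stained and scored in five random fields under fluorescence microscope. Paclitaxel 100 nM positive control; n = 3.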
# SMMC-7721 [20] = assay: Down regulation of COX1 mRNA expression in human SMMC7721 cells at 8 uM by RT-qPCR analysis; assay type: functional, cell-based
# In short: (§2)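 Cells exposed to 8 μM; target mRNA quantified by RT-qPCR normalized to actin; means ± SD, n = 3.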
# SMMC-7721 [21] = assay: Down regulation of COX2 mRNA expression in human SMMC7721 cells at 8 uM by RT-qPCR analysis; assay type: functional, cell-based; in short: as §2
# SMMC-7721 [22] = assay: Down regulation of NNMT mRNA expression in human SMMC7721 cells at 8 uM by RT-qPCR analysis; assay type: functional, cell-based; in short: as §2
# SMMC-7721 [23] = assay: Down regulation of TSPAN8 mRNA expression in human SMMC7721 cells at 8 uM by RT-qPCR analysis; assay type: functional, cell-based; in short: as §2
# SMMC-7721 [24] = assay: Down regulation of CEACAM7 mRNA expression in human SMMC7721 cells at 8 uM by RT-qPCR analysis; assay type: functional, cell-based; in short: as §2
# SMMC-7721 [25] = assay: Down regulation of MAGP2 mRNA expression in human SMMC7721 cells at 8 uM by RT-qPCR analysis; assay type: functional, cell-based; in short: as §2
# SMMC-7721 [26] = assay: Upregulation of DLD mRNA expression in human SMMC7721 cells at 8 uM by RT-qPCR analysis; assay type: functional, cell-based; in short: as §2
smiles,measurement,setting,value
O=C1C=CC(=C(c2ccc(O)cc2)c2c(-c3ccc(O)cc3)ccc(CO)c2C#Cc2ccc(OCc3ccc(-c4ccc(O)cc4)c(C(=C4C=CC(=O)C=C4)c4ccc(O)cc4)c3C#Cc3ccc(O)cc3)cc2)C=C1,IC50,SMMC-7721 [1],9 µM
same,Activity,SMMC-7721 [2],Dose-dependent effect
same,Activity,SMMC-7721 [3],Active
same,Activity,SMMC-7721 [4],82.58%
same,Activity,SMMC-7721 [5],5.4%
same,Activity,SMMC-7721 [6],11.13%
same,Activity,SMMC-7721 [7],0.89%
same,Activity,SMMC-7721 [8],58.59%
same,Activity,SMMC-7721 [9],7.57%
same,Activity,SMMC-7721 [10],32.3%
same,Activity,SMMC-7721 [11],1.54%
same,Activity,SMMC-7721 [12],47.83%
same,Activity,SMMC-7721 [13],21.22%
same,Activity,SMMC-7721 [14],29.8%
same,Activity,SMMC-7721 [15],1.15%
same,fold change (FC),SMMC-7721 [16],0.53
same,fold change (FC),SMMC-7721 [17],0.42
same,fold change (FC),SMMC-7721 [18],0.39
same,Activity,SMMC-7721 [19],Active
same,Activity,SMMC-7721 [20],Active
same,Activity,SMMC-7721 [21],Active
same,Activity,SMMC-7721 [22],Active
same,Activity,SMMC-7721 [23],Active
same,Activity,SMMC-7721 [24],Active
same,Activity,SMMC-7721 [25],Active
same,Activity,SMMC-7721 [26],Active
